Compound activity from PubChem.
A selection: hits, their analogues and other compounds. The true share with any hit is near 1.8%.
ARNT-TACC3 inh – ARNT/TACC3 interaction disruption | Q9Y6A5 | AlphaScreen His-ARNT PAS-B/GST-TACC3 binding, luminescence; TACC3 fragment carries E629A point mutation | inhibition, % at 9.99 µM | 0.66% of 390,000 active;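 active = mean inhibition of replicates at least 50% and at least half of replicates each reaching 50%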;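 also: 0% = complete ARNT plus TACC3 wells and 100% = ARNT alone without TACC3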
TCR CD3 inh – inhibitors of human TCR-CD3 interaction; TAMRA-labeled TCR probe fluorescence, biochemical; inhibition, % at 9.4 µM; 0.37% of 360,000 active; in the data active = inhibition above about 19%;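 also: recombinant mutant TCR 2C K166C tagged with TAMRA read by polarization; 0% = receptor in buffer alone and 100% = receptor with positive control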
HTRA1 inh – HTRA1 (human) protease inhibition; inhibition, % at 5.96 µM; recombinant HTRA1, FP-rhodamine activity-based probe, fluorescence polarization; 0.5% of 340,000 active; in the data active = inhibition above about 36%;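 also: 0% = enzyme with DMSO and 100% = wells lacking enzyme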
SIAE primary – inhibitors of human sialic acid acetylesterase SIAE; Q9HAT2; SIAE FP-Rh probe binding, fluorescence polarization; inhibition, % at 9.66 µM; 0.69% of 370,000 active;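 active = inhibition above a cutoff: mean of compounds within the control limits plus 3 SD of those, cut at about 17% in these data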;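 also: 0% = plate median of compound wells and 100% = probe without SIAE protein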
Target sequence (Q9HAT2 whole entry, looked up): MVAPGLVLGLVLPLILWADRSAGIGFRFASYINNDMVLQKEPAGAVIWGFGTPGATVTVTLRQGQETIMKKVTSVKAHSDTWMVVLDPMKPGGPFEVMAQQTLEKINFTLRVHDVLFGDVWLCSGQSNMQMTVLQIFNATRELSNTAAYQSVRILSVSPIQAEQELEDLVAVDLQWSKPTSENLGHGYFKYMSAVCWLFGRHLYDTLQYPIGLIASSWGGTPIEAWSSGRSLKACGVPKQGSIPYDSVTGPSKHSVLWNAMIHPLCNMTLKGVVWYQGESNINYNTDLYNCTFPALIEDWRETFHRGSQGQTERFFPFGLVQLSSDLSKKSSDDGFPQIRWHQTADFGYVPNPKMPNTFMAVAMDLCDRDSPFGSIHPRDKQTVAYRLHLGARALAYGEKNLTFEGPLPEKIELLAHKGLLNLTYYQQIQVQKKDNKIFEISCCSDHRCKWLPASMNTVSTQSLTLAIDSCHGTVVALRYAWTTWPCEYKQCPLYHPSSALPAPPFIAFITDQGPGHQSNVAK
ABHD4 inh – inhibitors of mouse ABHD4 | Q8VD66 | purified mABHD4, FP-Rh probe fluorescence polarization | inhibition, % at 8.92 µM | 0.54% of 370,000 active;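 active = inhibition exceeding the mean over every tested compound plus 3 SD, cut at about 30% in these data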;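 also: 0% = plate median of compound wells and 100% = S159A mutant with DMSO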
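Test system: mABHD4 protein; Read-out basis: % inhibition; Incubation: 45 min + 60 min at 25 °C; Repeats: single replicate; Technique: fluorescence polarization with parallel and perpendicular emission, 525/598 nm; Compound: 8.92 µM, single dose; Benchmarks: full inhibition S159A mutant plus DMSO, zero as sample-well median.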
ABHD4 confirm – ABHD4 (mouse) inhibition, FP confirmation; purified mABHD4, FP-Rh probe fluorescence polarization; shares compounds with ABHD4 inh; 55% of 1,800 active; inhibition, % at 8.92 µM;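 active = mean inhibition across replicates above the hit cutoff set in the primary screen, cut at about 30% in these data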;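 also: 0% = wild-type ABHD4 with DMSO and 100% = catalytically dead S159A mutant with DMSO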
* = called active by the depositor; · = no result shown.

SMILES	ARNT-TACC3 inh	TCR CD3 inh	HTRA1 inh	SIAE primary	ABHD4 inh	ABHD4 confirm
COc1cc(N)c2ncccc2c1Br	107.4*	13.3	24.3	7.3	62.0*	28.2
Cc1ccc(NCc2ccccc2)cc1	-4.2	8.4	4.0	6.6	0.9	·
CC(=O)c1ccc(NC(=O)CSc2nnc(-c3ccco3)c(-c3ccco3)n2)cc1	-10.2	3.0	20.0	7.9	45.1*	29.5*
Cc1ccccc1N=Nc1c(N)[nH]n(-c2ccccc2)c1=O	·	·	·	8.8	33.9*	43.4*
CCC(C)Sc1ccc(-c2nc3ccc(C)cn3c2NCc2ccccc2)cc1OC (configuration not stated)	-4.1	·	12.3	·	·	·
CNc1ccc(/C=C(\CCC(=O)O)c2nc3ccccc3s2)cc1[N+](=O)[O-]	5.1	0.6	8.5	-14.0	47.4*	54.3*
O=C(O)CCC(=O)Nc1ccc(N2CCCCCC2)cc1	8.6	-4.5	7.6	4.5	31.5*	11.9
COc1ccc(OC)c(C2Nc3c(Cl)ccc(C(=O)O)c3C3C=CCC32)c1 (configuration not stated)	-5.6	-0.2	16.3	5.6	46.5*	21.7
CCCCn1c(N)c(N(CC(C)C)C(=O)C2CCCO2)c(=O)[nH]c1=O (configuration not stated)	-2.8	5.6	2.7	-0.2	31.6*	-4.3
Cc1ccc(NCc2cccc(B(O)O)c2)cc1	11.0	-1.8	4.0	9.4	59.0*	61.3*
O=C(NCC[C@H]1CC[C@H](NS(=O)(=O)c2cccc(F)c2)[C@@H](CO)O1)Nc1cc(F)ccc1F	-35.5	·	·	·	·	·
COc1ccc(CN2CCN(Cc3c[nH]c4ccccc34)CC2)c(OC)c1	·	-2.5	3.4	7.0	33.1*	6.6
C[C@@H]1CN([C@H](C)CO)C(=O)c2cc(NC(=O)Nc3ccc(F)cc3)ccc2O[C@@H]1CN(C)Cc1ccc(C(=O)O)cc1	6.0	·	·	·	·	·
COc1ccc(N(C(=O)c2ccco2)C(C(=O)NC2CCCC2)c2cccnc2)c(OC)c1 (configuration not stated)	·	-2.0	-3.0	2.2	-4.0	·
Cc1ccc(C)c(OCC(O)CNC2CCCC2)c1 (configuration not stated)	-0.4	0.3	3.8	-11.8	38.5*	-3.7
COc1ccc2nc(C)cc(SCC(=O)N/N=C/c3cccc4ccccc34)c2c1	-1.5	1.3	-8.4	-5.6	-2.5	·
O=C(O)c1cccc2c1C(=O)c1ccccc1C2=O	8.7	-2.2	2.5	1.8	4.8	·
COc1ccc(/C=C/C(=O)Nc2cccnc2Cl)cc1	-1.1	8.6	8.1	-4.4	97.4*	-4.2
CCO[C@@H]1OC(C(=O)N2CCCC2)=C[C@H](C2CCCCC2)[C@H]1CCCO	-2.2	·	·	·	·	·
F[B-](F)(F)c1cc2cc(Br)ccc2s1	-1.7	·	3.4	·	·	·
O=C(CNc1cccc2ccccc12)N/N=C/c1ccc[nH]1	17.4	1.0	28.4	3.1	28.9	·
C[C@H](CO)N1C[C@H](C)[C@H](CN(C)CC2CC2)Oc2cc(-c3cccc(C#N)c3)ccc2S1(=O)=O	-3.5	·	·	·	·	·
COc1ccc(Cl)cc1NS(=O)(=O)c1ccc2c(c1)NC(=O)CCS2	-1.3	-1.7	4.6	-2.2	31.7*	26.1
Cc1ccccc1NC1=C/C(=N\S(=O)(=O)c2cccs2)c2ccccc2C1=O	16.3	-8.5	17.8	7.3	27.7	·
CCCCn1c(N)c(N(CC(C)C)C(=O)c2ccc(N3C(=O)CCC3=O)cc2)c(=O)[nH]c1=O	-4.2	-1.6	-2.1	1.8	34.9*	4.1
Cc1nc2c(ccc3nc(NC(=O)c4ccc5c(c4)OCCO5)sc32)s1	0.6	-1.1	-38.2	-43.0	-10.3	·
CCC(C)Sc1cc(-c2nc3ccc(C)cn3c2NCc2ccccc2)ccc1OC (configuration not stated)	0.3	2.3	14.1	9.9	42.5*	36.4*
O=C(N[C@H]1CC[C@@H](CCNC(=O)c2ccccc2F)O[C@@H]1CO)c1cnccn1	14.8	·	·	·	·	·
CC(C)N1CC2(CC(c3ccccc3C(F)(F)F)=NO2)CN1C(=O)c1ccco1 (configuration not stated)	·	9.5	4.6	-1.9	30.7*	21.3
